PAFAH1B2 FP inh: PAFAH1B2 enzyme inhibitors, primary screen, biochemical, fluorescence polarization, human | Platelet-activating factor acetylhydrolase IB subunit alpha2 (Homo sapiens), P68402 | recombinant PAFAH1B2, FP-rhodamine activity probe | inhibition, % at 3.39 µM | hit rate 1.2% among 340,000;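 active = inhibition above the mean of all tested compounds plus 3 SD, cut at about 24% in these data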
HTRA1 inh: HTRA1 serine protease inhibitors, primary screen, biochemical, fluorescence polarization, HTS; Q92743; recombinant HTRA1, FP-rhodamine activity-based probe; inhibition, % at 5.96 µM; hit rate 0.5% among 340,000; in the data active = inhibition above about 36%
Target sequence (Q92743 whole entry, looked up): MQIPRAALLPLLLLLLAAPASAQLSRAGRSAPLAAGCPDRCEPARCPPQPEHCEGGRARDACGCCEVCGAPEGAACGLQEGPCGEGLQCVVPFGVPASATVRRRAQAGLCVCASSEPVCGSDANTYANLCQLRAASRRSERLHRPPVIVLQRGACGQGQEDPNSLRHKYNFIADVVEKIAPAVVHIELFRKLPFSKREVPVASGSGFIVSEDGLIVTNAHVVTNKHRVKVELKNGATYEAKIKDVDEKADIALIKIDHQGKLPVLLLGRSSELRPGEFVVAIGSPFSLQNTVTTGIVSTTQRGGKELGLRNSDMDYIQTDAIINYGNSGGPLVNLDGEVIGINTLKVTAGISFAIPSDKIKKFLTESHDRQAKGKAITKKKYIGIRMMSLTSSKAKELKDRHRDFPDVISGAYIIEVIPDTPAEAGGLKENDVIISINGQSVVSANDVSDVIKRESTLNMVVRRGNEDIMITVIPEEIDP
ABHD4 inh: ABHD4 inhibitors, primary screen, biochemical, fluorescence polarization, mouse; purified mABHD4, FP-Rh probe fluorescence polarization; inhibition, % at 8.92 µM; (Lyso)-N-acylphosphatidylethanolamine lipase (Mus musculus), Q8VD66; hit rate 0.54% among 370,000;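 active = inhibition exceeding the mean over every tested compound plus 3 SD, cut at about 30% in these data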
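Test system: mABHD4 protein; Read-out basis: % inhibition; Incubation: 45 min + 60 min at 25 °C; Repeats: single replicate; Technique: fluorescence polarization with parallel and perpendicular emission, 525/598 nm; Compound: 8.92 µM, single dose; Benchmarks: full inhibition S159A mutant plus DMSO, zero as sample-well median.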
PAFAH1B3 FP inh: PAFAH1B3 enzyme inhibitors, primary screen, biochemical, fluorescence polarization, human | Platelet-activating factor acetylhydrolase IB subunit alpha1 (Homo sapiens), Q15102 | hit rate 0.28% among 340,000 | AID 492972, 2010 | inhibition, % at 3.39 µM | recombinant PAFAH1B3, FP-rhodamine probe;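 active = inhibition above the screen-wide average of all tested compounds plus 3 SD, cut at about 25% in these data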
PAFAH2 FP inh: PAFAH2 enzyme inhibitors, primary screen, biochemical, fluorescence polarization, human; inhibition, % at 3.39 µM; hit rate 0.99% among 340,000; recombinant PAFAH2, FP-rhodamine activity probe; Platelet-activating factor acetylhydrolase 2, cytoplasmic (Homo sapiens), Q99487;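 active = inhibition above the mean over all tested compounds plus 3 SD, cut at about 30% in these data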;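 note: inhibitors block probe labeling of enzyme so polarization drops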
pPAFAH inh: pPAFAH enzyme inhibitors, primary screen, biochemical, fluorescence polarization, human. hit rate 1.5% among 330,000. Platelet-activating factor acetylhydrolase (Homo sapiens), Q13093. recombinant pPAFAH, FP-rhodamine probe fluorescence polarization. inhibition, % at 3.39 µM;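 active = inhibition above the mean inhibition across the screen plus 3 SD, cut at about 25% in these data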;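 note: inhibitors block binding of the rhodamine activity-based probe so polarization drops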
A number is an active result; 0 = inactive; - = not tested or not shown. The list is not random: actives were taken first. Their share in the collection is about 2.8%.

SMILES	PAFAH1B2 FP inh	HTRA1 inh	ABHD4 inh	PAFAH1B3 FP inh	PAFAH2 FP inh	pPAFAH inh
CCN(CC)C(=O)[C@H]1C[C@H](CC(=O)NC/C=C(\C)CCC=C(C)C)C(=O)N2CCc3c([nH]c4ccc(Cl)cc34)[C@]12C	0	0	0	0	0	0
CCCCS(=O)(=O)N1CCCc2nc(-c3ccc(OC)cc3)ccc21	-	-	0	-	-	-
Cc1ccc(C(=O)Nc2c3c(nn2C(C)(C)C)CS(=O)(=O)C3)cc1C	0	0	0	0	0	0
N#CCCCc1cn(-c2ccc(-c3noc4c3C(=O)N(CC(=O)N3CCOCC3)CC4)cc2)nn1	-	-	0	-	-	-
CCOC(=O)c1cccc(S(=O)(=O)N2CCOCC2)c1	0	0	0	0	0	0
COC(=O)c1cc(Cl)c(N)cc1OC	0	0	0	0	0	0
Cc1csc(NC(=O)c2c(-c3c(F)cccc3Cl)noc2C)n1	0	0	0	0	0	33
COc1ccc(NS(=O)(=O)c2cccc(C(=O)NNC(=O)CNC(=O)c3ccc(C)cc3)c2)cc1	0	0	0	0	0	34
Cc1ccc(-c2[nH]c(-c3ccc(C(=O)O)cc3)nc2-c2ccccc2)cc1	0	0	0	0	0	31
Cc1occc1-c1nnc(SCC(=O)N2CCN(c3ncccn3)CC2)n1-c1ccccc1	-	-	0	-	-	-
O=C1C(Cc2ccccc2)Nc2ncnc(N3CCc4ccccc4C3)c2N1Cc1ccc(Cl)cc1 (configuration not stated)	0	0	-	0	0	0
CC1(C)CC2CC(C)(CN2S(=O)(=O)c2cccc(C(=O)OCC(N)=O)c2)C1 (configuration not stated)	28	0	0	0	0	0
CCOC(=O)c1c(C)[nH]c(N=Nc2ccc(C)cc2)c1C	0	0	0	0	0	0
CCOC(=O)C1CCCN(C(=O)c2ccc(C(=O)c3ccccc3)cc2)C1 (configuration not stated)	0	0	0	0	0	0
O=C(NCCCc1ccccc1)[C@H](Cc1c[nH]c2ccccc12)NC1(C(=O)NCCc2c[nH]c3ccccc23)CCOCC1	-	-	0	-	-	-
Cc1c(C)c2ccc(OC(C)C(=O)N[C@@H](Cc3c[nH]c4ccccc34)C(=O)O)c(C)c2oc1=O (some centres not stated)	24	0	0	0	0	0
CN(CCO)c1ccc2c(c1)Oc1ccccc1CN(Cc1cn(Cc3ccc(F)cc3)nn1)S2(=O)=O	-	-	0	-	-	-
CCCC1CCC2(CCCN2CCOC(=S)Nc2ccccc2OC)CC1 (configuration not stated)	-	-	0	-	-	-
O=C(Nc1nnc(SCc2ccc(F)cc2)s1)C1CC(=O)N(c2ccc3c(c2)OCCO3)C1 (configuration not stated)	0	0	0	0	0	26
CC(C)C(NC(=O)C12CC3CC(CC(C3)C1)C2)C(=O)O (configuration not stated)	26	0	0	0	0	0
CCCCC(=O)Nc1nc(C)c(-c2csc(Nc3ccccc3OC)n2)s1	0	0	0	0	0	0
O=C(O)COc1ccccc1/C=N/NC(=O)c1cc(-c2ccc(F)cc2)nc2ccccc12	0	0	0	0	0	0
NC(=O)c1ccc(NC(=O)COC(=O)c2ccc3c(c2)OCO3)cc1	0	0	0	0	0	0
O=C(CSCc1ccco1)c1ccc(Cl)s1	-	-	-	-	-	25.3
COc1ccc(C(=O)NCc2ccccc2CN2CCCC2)cc1S(=O)(=O)Nc1ccc(C)cc1	0	0	0	0	0	25
SMILES	PAFAH1B2 FP inh	HTRA1 inh	ABHD4 inh	PAFAH1B3 FP inh	PAFAH2 FP inh	pPAFAH inh
N#Cc1c(Cl)nc(N/N=C/c2ccccc2)c(Cl)c1Cl	0	0	0	0	0	29
CC(=O)N1CC=C2C(C#N)=C(N)C(C#N)(C#N)[C@H](c3ccoc3)[C@H]2C1	0	0	0	0	0	0
CCC[C@H]1[C@@H](NC(=O)c2ccc(C)cc2)CC[C@@]23CCCN2C(=O)CCC[C@@H]13	-	-	0	-	-	-
CC(=O)Nc1ccc(NC(=O)COC(=O)c2n[nH]c3ccccc23)cc1	0	0	0	0	0	0
O=C(CSc1nnc(-c2ccccc2)n1-c1ccc(Cl)cc1)Nc1ccc2cn[nH]c2c1	-	-	0	-	-	-
OCc1nc2ccccc2n1CCCOc1ccc(Br)cc1	0	0	0	0	0	31
N#CCC(=O)NN=C1CCCCCCCCCCC1	26	0	0	0	0	0
O=C1CCCC(=NNC(=O)c2cc3ccccc3cc2O)C1	0	0	-	0	0	0
Nc1ccc(SCc2cccnc2)cc1	0	0	0	0	0	0
O=S1(=O)c2c(cccc2N2CCC[C@@H]2CO)O[C@H]2CCN1C2	-	-	0	-	-	-
CC(C)(c1ccccc1)c1ccc(OCC2CO2)cc1 (configuration not stated)	0	0	0	0	0	25
CCCCCCCCN1[C@@H](CC(=O)O)c2cc(C(F)(F)F)ccc2S1(=O)=O	27.3	0	0	0	0	0
C[C@H]1COC(=O)[C@@H](Cc2ccc(F)cc2)CC/C=C/C[C@@H](CC(=O)N(CCO)Cc2ccccc2)C(=O)N1	26.4	0	0	0	0	0
COc1ccccc1CNC(=O)COC(=O)c1ccc(C)c(S(=O)(=O)N2CCCCC2)c1	0	0	0	0	42	27
CCN(C(=O)CN1CCN(c2nc(-c3ccccc3)cs2)CC1)c1ccccc1C	-	-	0	-	-	-
CC(NCc1ccco1)C(=O)N1CCCC1 (configuration not stated)	-	-	0	-	-	-
CCN(CC)CCNC(=O)c1cc2c(=O)n(C)c3ccccc3c2n1C	0	0	0	0	0	0
COc1ccc(N(C)S(=O)(=O)c2cccc(C(=O)N3CCN(S(=O)(=O)c4ccc(C)cc4)CC3)c2)cc1	55.4	0	0	0	0	0
COc1cc(N/C=C(\C(C)=O)c2ccccc2)cc(OC)c1	0	0	-	0	0	31
CSc1c(N(C)C)c(=O)c1=S	-	-	0	-	-	-
CC(C)c1cc(Nc2cccc(O)c2)cc(C(C)C)c1O	-	-	-	-	-	26
CCN1C(=O)[C@@H]2[C@@H](c3ccc(SC4CCCCC4)cc3)N3CCC[C@@]3(C(=O)OC)[C@@H]2C1=O	0	0	0	0	0	29
CCOc1cccc(=O)c2c(C)n(Cc3ccco3)c(C)c12	0	0	0	0	0	33
COC(=O)C1=C(C)N(Cc2cccc(C(F)(F)F)c2)C(=NCc2cc(OC)c(OC)c(OC)c2)NC1c1ccc(F)cc1 (configuration not stated)	-	-	0	-	-	-
COc1ccc(NS(=O)(=O)c2cccc(C(=O)NCC(c3ccco3)N3CCCCC3)c2)cc1 (configuration not stated)	0	0	0	0	0	31

Screens (PubChem BioAssay)
